A selection: hits, their analogues and other compounds. The true share with any hit is near 2.9%.
SENP8 block-1: human SENP8 protease inhibitors, primary screen, biochemical, fluorescence, Nedd8 protein substrate, uHTS; 360,000 compounds, 0.64% hits; recombinant SENP8; inhibition, % at 20 µM; in the data active = inhibition mostly above about 40%, no sharp cut-off; inactive = mostly below about 27%
SENP7 inh: SENP7 protease inhibitors, primary screen, biochemical, luminescence, uHTS; inhibition, % at 5 µM; recombinant SENP7, Z-RLRGG-aminoluciferin luminescence, 40 min; 330,000 compounds, 1.5% hits;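 active = inhibition above about 50% at the single test dose, limit read from the data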;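 note: plate controls were DMSO with enzyme for no effect and no enzyme buffer wells for full effect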
Target sequence (Q9BQF6 706-1050 limits assumed): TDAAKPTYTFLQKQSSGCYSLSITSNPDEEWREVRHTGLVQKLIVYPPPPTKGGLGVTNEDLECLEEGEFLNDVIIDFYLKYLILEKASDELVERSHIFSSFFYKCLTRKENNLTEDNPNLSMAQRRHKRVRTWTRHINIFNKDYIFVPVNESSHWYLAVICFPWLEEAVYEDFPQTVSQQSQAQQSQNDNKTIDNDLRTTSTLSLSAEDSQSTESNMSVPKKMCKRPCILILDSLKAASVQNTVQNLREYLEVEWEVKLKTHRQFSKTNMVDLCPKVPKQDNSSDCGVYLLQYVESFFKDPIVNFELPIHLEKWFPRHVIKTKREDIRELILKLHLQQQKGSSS
SENP1 FRET inh: human SENP1 catalytic domain inhibitors, primary screen, biochemical, FRET, uHTS | recombinant SENP1 catalytic domain, CyPet-SUMO1-YPet FRET cleavage | inhibition, % at 10 µM | Sentrin-specific protease 1 (Homo sapiens), Q9P0U3 | 360,000 compounds, 0.21% hits | AID 624204, 2012;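 active = inhibition at least 30% at 10 µM, raw YFP signal under a set limit, fluorescence ratio 0.5 to 1.5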;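 note: 0% = enzyme with DMSO and 100% = no enzyme wells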
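Assay system: hSENP1 catalytic domain, recombinant. Amount: SENP1 enzyme, 20 pM final. Schedule: 50 min reaction, RT, dark. Technique: FRET, CFP and YFP emission. Control set: no-enzyme wells low, DMSO-plus-enzyme wells high control.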
SENP8 block-2: SENP8 protease inhibitors, primary screen, biochemical, luminescence; Sentrin-specific protease 8 (Homo sapiens), Q96LD8; purified SENP8, Z-RLRGG-aminoluciferin cleavage; inhibition, % at 10 µM; 330,000 compounds, 1.2% hits; in the data active = inhibition above about 50%
Apaf-1 inh: inhibitors of human Apaf-1 apoptosome, primary screen, biochemical, DEVD-Rh110 fluorescence, uHTS | AID 489030, 2010 | Apoptotic protease-activating factor 1 (Homo sapiens), O14727 | inhibition, % at 20 µM | reconstituted apoptosome caspase-3 activity | 330,000 compounds, 0.71% hits; active = inhibition of at least 40% at 20 µM;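 note: plate controls were DMSO wells for no effect and DEVD-CHO caspase inhibitor wells for full effect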
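Medium: Hepes buffer, pH 7.5 / System: biochemical Apaf-1 apoptosome reconstitution / Measured by: Rh110 fluorescence, excitation 480 nm, emission 540 nm / Times: compound with Apaf-1, dATP, procaspase-3 30 min, then 50 min reaction, room temperature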
SENP6 block: SENP6 protease inhibitors, primary screen, biochemical, luminescence, uHTS | Sentrin-specific protease 6 (Homo sapiens), Q9GZR1 | Recombinant SENP6 catalytic domain, aminoluciferin luminescence | inhibition, % at 10 µM | 330,000 compounds, 1.8% hits;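 active = inhibition above about 50% at the single tested dose, limit read from the data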;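 note: plate controls were DMSO wells with enzyme for no effect and DMSO wells lacking enzyme for full effect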
SENP8 inh conf: human SENP8 protease inhibitors, confirmation, biochemical, Nedd8 protein substrate, single concentration | 1,400 compounds, 15% hits | shares compounds with SENP8 block-1 | AID 624319, 2012 | purified SENP8, Nedd8-AMC/pro-Nedd8 cleavage fluorescence, 30 min | inhibition, % at 25 µM; in the data active = inhibition mostly above about 39%, no sharp cut-off; inactive = mostly below about 34%
An asterisk follows results filed as active; . = no result shown.

SMILES | SENP8 block-1 | SENP7 inh | SENP1 FRET inh | SENP8 block-2 | Apaf-1 inh | SENP6 block | SENP8 inh conf
O=C1C(C=NCc2ccncc2)=C(O)c2ccccc21 | 8 | -9 | 3 | -6 | -3 | 2 | .
CCN(CC)C(=O)C1=C(C)N(CCC2=CCCCC2)C(=O)C(CC(=O)NCc2ccco2)C1 (stereo unspecified) | -20 | . | 1 | . | . | . | .
O=S1(=O)CCN(C2CCCCCCC2)CC1 | 26 | . | 4 | . | . | . | .
O=C(OCC(=O)N1CCCC1)c1cccs1 | 48* | 4 | 3 | -3 | -4 | -2 | 19
N#CC1C(=O)NC(=O)C(C#N)C12CCCC2 (stereo unspecified) | 3 | . | -1 | . | . | . | .
COc1cc(CC(=O)OCC(=O)Nc2cc([N+](=O)[O-])ccc2Cl)cc(OC)c1OC | 40* | 8 | -1 | -1 | -5 | -6 | 8
COc1cc(NC(=O)C2CCCCN2)ccc1OCC(C)C (stereo unspecified) | 27* | -6 | 0 | -7 | 9 | -16 | 5
CC(NC(=O)COC(=O)c1ccc([N+](=O)[O-])o1)c1ccccc1 (stereo unspecified) | 57* | 8 | 4 | 11 | 9 | 8 | 88*
O=C1c2ccccc2C(=O)N1c1ccccc1 | 42* | . | 1 | . | . | . | 4
C/C(=N\Nc1ccc(S(N)(=O)=O)cc1[N+](=O)[O-])c1ccccc1O | 39 | -1 | 1 | -10 | -31 | -22 | .
COC(=O)CCC(=O)OC1(C)C(=O)C=C2C=C(C3CC3)N(C(CO)CO)C=C2C1=O (stereo unspecified) | 6 | 5 | -32 | 0 | 33 | 10 | .
O=C(NCc1cc(Cl)cc(Cl)c1)c1csc([C@@H]2O[C@H](CO)[C@H](O)[C@H](O)[C@H]2O)n1 | 14 | . | 2 | . | . | . | .
COc1ccc(S(=O)(=O)N2CCSC2c2ccc(OC)c(OC)c2)cc1 (stereo unspecified) | 50* | -3 | 0 | -6 | 18 | -7 | 16
COc1ccc(NC(=O)COC(=O)CC2CC3CCC2C3)c([N+](=O)[O-])c1 (stereo unspecified) | 40* | -1 | 6 | -6 | 13 | 1 | 23
COc1c(/C=N/Nc2ccc([N+](=O)[O-])cc2[N+](=O)[O-])c(C)nn1-c1ccccc1 | 62* | 7 | 3 | 1 | 14 | 1 | 24
COc1ccc(/C=N/NC(=O)c2ccoc2C)cc1COc1ccc(Cl)cc1 | 0 | -7 | -1 | -18 | -7 | 6 | .
COc1ccc(S(=O)(=O)N2CCOCC2)cc1NC(=O)COC(=O)C1=COCCO1 | 41* | -6 | 2 | -4 | -20 | -12 | 11
Cc1nc(SCC(=O)O)c2oc3ccccc3c2n1 | 47* | 6 | 0 | 6 | 2 | -9 | 12
CCOC(=O)C(=CNNc1ccccc1)C(=O)OCC | 45* | 4 | 1 | 0 | -4 | -10 | 20
O=C1CC(N2CCN(S(=O)(=O)c3ccccc3F)CC2)C(=O)N1c1ccc(F)cc1F (stereo unspecified) | 10 | -8 | 4 | 1 | -4 | 2 | .
O=C(Nc1cccc([N+](=O)[O-])c1)c1ccc(-c2ccccc2)cc1 | 14 | -13 | 3 | -1 | -10 | -6 | .
COc1cc[n+]([O-])cc1[N+](=O)[O-] | 17 | . | 1 | . | . | . | .
Cc1ccc(NC(=O)c2ccc(CSc3nccc(C)n3)cc2)cc1 | 15 | 9 | 1 | -1 | 6 | -13 | .
COC(=O)c1ccc2cc(C)cc(C)c2n1 | -163 | . | -2 | . | . | . | .

Compound activity: PubChem, Sanford-Burnham Center for Chemical Genomics
